This is a sample that favours compounds with a hit; in the whole collection about 2.7% have one here.
Yeast growth inh: chemicals that inhibit yeast BB579 growth in restrictive medium (lifespan-shortening candidates); AID 804; inhibition, % at 10 µM; S. cerevisiae BB579 growth, OD615, 48 h; actives 0.51% (n = 140,000);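 active = inhibition above a set limit, 3 SD over the mean compound inhibition, cut at about 44% in these data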
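Test system: Saccharomyces cerevisiae DeaD strain BB579, replicative lifespan model yeast | Buffer or medium: Restrictive CSMM-D medium | Doses: One dose, 10 µM compound with 0.25% DMSO | Incubation: 48 h exposure, 30 °C | Detection: Culture absorbance at 615 nm | Control set: Amphotericin B at 10 µg/mL as positive control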
RAM network inh: yeast RAM network inhibition; S. cerevisiae dse1pr::URA3 reporter, 5-FOA growth OD615, 2 d; analog-sensitive cbk1-as2 kinase mutant strain; inhibition, % at 50 µM; actives 1.8% (n = 190,000); AID 868;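 active = inhibition above a set limit, 3 SD over mean compound inhibition, cut at about 8.4% in these data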;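 note: 0% = DMSO-only wells with no growth and 100% = 10 µM 1-NA-PP1 full growth; inhibition rescues growth on 5-FOA so higher OD means more RAM inhibition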
SDO1 yeast rescue: compounds rescuing growth of sdo1-depleted yeast, bone marrow failure model. S. cerevisiae sdo1-depleted JHY4D growth rescue, OD600 30 h; active compounds read high; pdr5 snq2 efflux-pump mutant strain. z-score at 10 µM. actives 0.21% (n = 140,000). AID 817;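 active = z-score above 3 at both the 24 hr and the 30 hr optical density reads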;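 note: z-score against mean and SD of all compound wells on the same plate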
Yeast life ext: yeast lifespan extension | S. cerevisiae growth with nicotinamide, OD615; deaD strain in restrictive glucose medium | inhibition of the nicotinamide effect, % at 10 µM | actives 0.68% (n = 130,000) | AID 775;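 active = inhibition above a set limit, placed 3 SD over the median of all compounds, cut at about 26% in these data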;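 note: 0% = nicotinamide-treated wells and 100% = cells grown without nicotinamide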
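System: Modified budding yeast, DeaD strain | Buffer or medium: Restrictive glucose medium | Also added: 1.5 mM nicotinamide | Doses: 10 µM single point, 0.25% DMSO | Schedule: 48 h compound exposure at 30 °C, humidified | Detection: Absorbance at 615 nm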
Numbers without * were called inactive; . = no result given; [ ] = dose if it differs, or a comment.

SMILES	Yeast growth inh	RAM network inh	SDO1 yeast rescue	Yeast life ext
COc1cccc(/C=N/N2C(=O)CSC2=S)c1O	72*	1	-0.82	-4
COc1ccc(N/C=C/C(=O)c2sc(-c3ccccc3)nc2C)cc1	-42	9.5*	-0.42	-11
COC(=O)C1=C(C(=O)OC)SC(=C2C(=S)C(C)(C)N(C(=O)C(C)C)c3ccccc32)S1	-24	7	-1.7	35*
COc1ccc(C(=O)C(OC(=O)c2ccccc2)c2ccccc2)cc1 (stereo not drawn)	-5	10*	-0.4	-3
O=C(Nc1ccnc(-c2cccnc2)n1)c1ccc(Cl)c(Cl)c1	-25	3	-1.9	-8
Cc1ccc(S(=O)(=O)NCCc2nnc3ccc(SCC(=O)Nc4nc5ccccc5s4)nn23)cc1	-12	10*	0.76	0
COc1ccc(COc2cc(-c3cccc(OC)c3)nc3ccc(NC(=O)c4ccc(C)cc4)cc23)cc1	-39	8.6*	-0.75	3
COc1ccc(CCNC(=O)c2cc(-c3cc(C)ccc3O)n[nH]2)cc1OC	-84	7	0.48	-5
O=C(C[n+]1cccc(NC(=O)c2ccccc2)c1)c1ccc(NC(=O)c2ccccc2)cc1	-69	11*	1.9	-10
CCOC(=O)c1sc2nc(CSc3ccccc3Cl)[nH]c(=O)c2c1C	.	0	.	.
Cc1ccccc1Nc1nc(N)nc(CSc2nc3ccccc3s2)n1	-20	2	-1.7	-5
N=C1C(c2nc3ccccc3s2)=C(O)CN1NC(=O)c1c[nH]c2ccccc12	.	8.5*	.	.
COC(=O)CSc1nnc(SCc2ccc(OC)cc2)s1	-50	1	-0.06	-7
COc1ccc(/C=N/NC(=O)c2cccc([N+](=O)[O-])c2)cc1OS(=O)(=O)c1ccc(C)cc1	-12	0	0.05	-4
CC(=O)c1cccc(N(C(=O)Cn2nnc3ccccc32)C(C(=O)NCC2CCCO2)c2ccc(N3CCOCC3)cc2)c1 (stereo not drawn)	.	11*	.	.
CCOc1ccc(N2C(=O)CC(Sc3nc(-c4cccs4)cc(C(F)(F)F)c3C#N)C2=O)cc1 (stereo not drawn)	-99	11*	0.69	7
CC(=O)c1ccc(NC(=O)Nc2ccc3c(c2)N(C)C(=O)CS3)cc1	-8	2	-0.07	-3
Cc1ccccc1NC(=S)NCCSc1ccc(Cl)cc1	.	1	.	.
O=C(CCC(=O)N1CCN(S(=O)(=O)c2cccc(F)c2)CC1)c1cccs1	.	1	.	.
O=C1ON=C(c2ccccc2)/C1=C/c1ccc(OS(=O)(=O)c2ccccc2)cc1	58*	2	0.03	11
COc1ccccc1N1CCN(C/C(C)=C/c2ccccc2)CC1	-28	1	0.42	8
Cc1c(C#N)c(SCC(N)=O)nc2c1CCCC2	-25	1	1.1	-19
COc1ccc(OCc2nnc(SCC(=O)c3c(N)n(C)c(=O)n(C)c3=O)n2-c2ccccc2F)cc1	.	11*	.	.
Cn1c(O)c(N=NC(=O)c2cccc(S(=O)(=O)N3CCCCC3)c2)c2ccccc21	-37	8.9*	-0.64	3
Nc1c(Nc2ccccc2)c2ccccc2oc1=O	48*	9.8*	-0.33	-26
SMILES	Yeast growth inh	RAM network inh	SDO1 yeast rescue	Yeast life ext
Cc1ccc(C)c(SCC(=O)NC(=O)NCc2ccccc2)c1	-59	11*	-0.14	1
COc1ccc(/C=N/Nc2nnc(Cc3ccc(OC)c(OC)c3)c(=O)[nH]2)cc1OC	-18	9.7*	1.9	4
CCOC(CCn1c(SCc2cccc([N+](=O)[O-])c2)nc2ccccc2c1=O)OCC	-61	11*	-1.2	12
Cc1cccc(NC(=S)N/C(=N/S(=O)(=O)c2ccccc2)c2ccccc2)c1	-77	1	0.14	-10
O=C(CCN1CCCCCC1)Nc1ccc(F)c(F)c1	-37	1	0.2	-4
Cc1ccc(C(=O)c2ccccc2C(=O)OCC(=O)Nc2cccc([N+](=O)[O-])c2)cc1	-28	6	-0.54	-4
NC(=O)c1ccc(N=Cc2ccc([N+](=O)[O-])s2)cc1	100*	-1	-1.6	-11
CC(=O)C(Sc1ccc2nnc(-c3ccncc3)n2n1)C(C)=O	-43	1	0.53	-7
CCCCCCCOC(=O)c1nc(Cl)c(Cl)c(N)c1Cl	-49	4	-1.4	-6
CC(=O)C1=C(C)N(Cc2ccccc2)C(=O)N[C@H]1c1cccc(C(F)(F)F)c1	-23	-1	-0.64	3
O=C(Nc1ccccn1)NC1CCS(=O)(=O)C1 (stereo not drawn)	-5	1	1.7	-13
O=[N+]([O-])c1ccc(N(c2ccccc2)c2ccccc2)cc1	-13	10*	-1.1	-23
CC(C)(C)c1[nH]nc2c1C(c1ccc(OC(=O)c3ccco3)cc1)C(C#N)=C(N)O2 (stereo not drawn)	-84	10*	0.24	-3
Cc1ccc(S(=O)(=O)N2CCC(C(=O)N3Cc4ccccc4C3)CC2)cc1	-22	1	-0.99	-6
Cc1ccc(-c2csc(-c3c[nH]c4ccccc34)n2)c(C)c1	-46	2	-2.6	-22
COc1ccc(Cl)cc1NC(=O)COC(=O)c1cc(NS(=O)(=O)c2cccs2)ccc1O	-49	11*	-0.57	3
O=C(CCN1CCCCCC1)Nc1ccc(F)cc1	-58	1	0.4	64*
O=C(Nc1nc2c(s1)CCCC2)c1ccc(Br)o1	-7	3	-0.99	-9
O=c1/c(=C/c2cccc3ccccc23)sc2ncnn12	-20	3	-1.1	29*
O=C(Nc1cc(C(F)(F)F)ccc1N1CCCCC1)c1ccco1	-4	3	0.83	-7
Cc1nc(N2CCOCC2)c2oc3ccccc3c2n1	-20	3	0.05	-18
Cc1ccnc(NC(=O)CS(=O)(=O)Cc2ccccc2)c1	14	2	-0.08	-8
Cc1ccc(-c2nn(-c3ccccc3)cc2/C=C(\C#N)C(=O)NCc2ccccc2)cc1	-24	6	0.98	2
Cc1cc(C)cc(-n2c(SCC(=O)NCc3ccco3)nc3ccccc3c2=O)c1	-41	3	-1.1	56*
CSCCC(NC(=O)c1ccc(Cl)cc1)C(=O)OCC(=O)Nc1cc(Cl)ccc1C (stereo not drawn)	3	10*	-0.6	-2
SMILES	Yeast growth inh	RAM network inh	SDO1 yeast rescue	Yeast life ext
C/C(=N\NC(=O)c1cccnc1)c1c(O)cc(C)oc1=O	-22	-1	0.49	42*
COc1ccc([C@H]2[C@H](C(=O)OC(C)(C)C)N3N=Cc4ccccc4C3C23C(=O)c2ccccc2C3=O)c(OC)c1 (stereo partly drawn)	-12	9.3*	-0.31	7
CCN(CC)S(=O)(=O)c1cccc(NC(=O)C(=O)c2c(-c3ccccc3)cc3ccccn23)c1	-85	9.9*	-0.75	9
O=C(O)CSCc1cnn(-c2ccccc2)c1-n1cccc1	-39	3	0.35[13.2 µM]	-18
C=CCn1c(C)c(C(C)=O)c(N2CCOCC2)nc1=S	-10	1	0.52	-6
Cc1ccc(C)c(SCC(=O)OCC(=O)NCc2ccccc2)c1	.	1	.	.
CCCC(=O)Nc1nn(CCC)c2nc3ccccc3cc12	-38	2	-0.88	-7
COn1c(-c2ccc(Cl)cc2)nc2ccc(Cl)cc21	-9	11*	-1.5	-25
CCn1c(=O)c2ccccc2n2c(SCC(=O)N3CCCc4ccccc43)nnc12	-40	-1	-0.19[8.4 µM]	39*

High-throughput results as filed in PubChem.
